The subject of one experiment is HCT-8 cells. Nature of the experiment: Cytotoxicity to HCT-8 cells. The experiment is classed as cell-based, human. The settings on record: read-out: Host cell IC50.
In experiment [1] the test system is C. parvum. The settings on record: ref Darkin-Rattray et al., 1996; cited from earlier work.
The subject of a further experiment is C. parvum HNJ-1 strain. Nature of the experiment: Initial epigenetic library compound screening for C. parvum. The following applies: for inhibition at 5 µM: Cryptosporidium parvum, HCT-8, 48 h, read-out: Parasite inhibition (%) (primary screening); for Parasite inhibition (%) (primary screening): 5 μM, 48 h, HCT-8 cells, vs DMSO, single experiment, single replicate. In kind it is cell-based, Cryptosporidium parvum.

Experiment [2] deals with C. parvum. In kind it is cell-based, Cryptosporidium parvum. The settings on record: for inhibition at 5 µM: Cryptosporidium parvum, HCT-8, 48 h, read-out: Parasite inhibition (%); for Parasite inhibition (%): C. parvum, 5 μM, HCT-8 cells, compound present from inoculation, 48 h.
Experiment [3] has as its system C. parvum. In words: C. parvum growth when compound is added after invasion of host cells. The experiment is classed as cell-based, Cryptosporidium parvum. The following applies: 5 μM added after 3 h invasion, further 45 h, compared with DMSO control. Put shortly:
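HCT-8 cells (2 × 10^4/well) grown 24 h, infected with 5 × 10^4 HNJ-1 oocysts in RPMI-1640 for 3 h; test compound (5 μM) or DMSO then added for 45 h; nitazoxanide 5 μM as control. Methanol-fixed, BSA-blocked, Sporo-Glo stained; 42 fields/well imaged at 20×, parasites and nuclei counted automatically; relative to DMSO. Triplicate wells, three independent experiments.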

Experiment [4] has as its system acetylated histone H3K9 of C. parvum sporozoites. In words: Acetylated histone in extracellular parasites. The following applies: Fig. 4A, 10 μM, incubation 30 min. In kind it is cell-based, Cryptosporidium parvum.
Experiment [5] relates to C. parvum. The settings on record: read-out: IC50 against C. parvum, ref Bessoff et al., 2013, cited from earlier work.
Experiment [6] relates to C. parvum. The settings on record: 100 or 200 mg/kg; ref Theodos et al., 1998; cited from earlier work.
In another experiment the test system is T. gondii RH-2F. Nature of the experiment: T. gondii growth assay. In kind it is cell-based, Toxoplasma gondii. The settings on record: 5 μM, positive control, HFF cells, 48 h.

The structures appear in SMILES notation. Where two headings read alike, the source gives them in different places.

As to `CCC(=O)CCCCC[C@@H]1NC(=O)[C@H]2CCCCN2C(=O)[C@H]([C@@H](C)CC)NC(=O)[C@H](Cc2cn(OC)c3ccccc23)NC1=O` [Apicidin], the IC50 in the experiment on HCT-8 cells (Homo sapiens, HCT-8, 48 h) was 1.5 ± 0.1 µM. In addition, in the experiment on C. parvum [1], the “minimum concentration at which all C. parvum growth was inhibited” value was 45 µM. In addition, the figures for the inhibition at 5 µM in the experiment on C. parvum HNJ-1 strain and in the experiment on C. parvum [2] were 83% and 83.5 ± 1.4%, respectively.
Consider `O=C1c2ccccc2C(=O)c2c(NCCc3ccc(O)cc3)ccc(NCCc3ccc(O)cc3)c21` [BML-266], for which the half-maximal inhibitory concentration (IC50) in the experiment on HCT-8 cells (HCT-8 cells, 48 h) was determined as 51.2 ± 0.6 µM. For the same molecule, the “Parasite inhibition (%) (primary screening)” value in the experiment on C. parvum HNJ-1 strain amounted to 97%. The “Parasite inhibition (%)” value in the experiment on C. parvum [2] turned out to be 64.7 ± 3.9%.
For `CC(=O)Nc1ccc(C(=O)Nc2ccccc2N)cc1` [CI-994], the IC50 with HCT-8 cells (Homo sapiens, HCT-8, 48 h) is 24.6 ± 2.4 µM. In addition, the inhibition at 5 µM in the experiment on C. parvum HNJ-1 strain was 88%. In the experiment with C. parvum [2], the “Parasite inhibition (%)” value is recorded as “no effect on growth inhibition” and the inhibition at 5 µM is -15.7 ± 8.4%.
Take `CN(C)c1ccc(C(=O)NCCCCCCC(=O)NO)cc1` [M-344]: in the experiment with HCT-8 cells (HCT-8 cells, 48 h), the IC50 turned out to be 2.3 ± 0.2 µM. In addition, the “Parasite inhibition (%) (primary screening)” value in the experiment on C. parvum HNJ-1 strain was 71%. In addition, the “Parasite inhibition (%)” value in the experiment with C. parvum [2] is recorded as 71.3 ± 1.7%.
Regarding `O=Nc1ccc(O)c2ncccc12` [NSC-3852], the 50% inhibitory concentration (IC50) with HCT-8 cells (HCT-8 cells, 48 h) was 36.7 ± 1 µM. Also, in the experiment on C. parvum HNJ-1 strain, the “Parasite inhibition (%) (primary screening)” value was 88%. For the same molecule, the “Parasite inhibition (%)” value in the experiment on C. parvum [2] is 64.4 ± 0.4%.
Regarding `O=C(/C=C/C#Cc1cccc(NS(=O)(=O)c2ccccc2)c1)NO` [Oxamflatin], the half-inhibitory concentration (IC50) with HCT-8 cells (Homo sapiens, HCT-8, 48 h) was determined as 2.5 ± 0.1 µM. For the same molecule, the inhibition at 5 µM with C. parvum HNJ-1 strain stood at 100%; in the experiment on C. parvum [2], 49.8 ± 4%.
For the molecule `O=C(CCCCCN1C(=O)c2cccc3cccc(c23)C1=O)NO` [Scriptaid], the IC50 in the experiment on HCT-8 cells (Homo sapiens, HCT-8, 48 h) was determined as 11.9 ± 1.3 µM. Also, in the experiment on C. parvum HNJ-1 strain, the inhibition at 5 µM is 10%. In addition, in the experiment with C. parvum [2], the “Parasite inhibition (%)” value is listed as “did not inhibit the growth” and the inhibition at 5 µM amounted to 4 ± 5.7%.
For `CC(/C=C/C(=O)NO)=C\[C@@H](C)C(=O)c1ccc(N(C)C)cc1` [TrichostatinA], the concentration for half-maximal inhibition (IC50) with HCT-8 cells (HCT-8 cells, 48 h) was found to be 1.6 ± 0.1 µM. Also, the “Parasite inhibition (%) (primary screening)” value in the experiment with C. parvum HNJ-1 strain amounted to 76%. Also, the “Parasite inhibition (%)” value with C. parvum [2] was 75.7 ± 0.8%.
With `CC(=O)Oc1ccccc1C(=O)Nc1ncc([N+](=O)[O-])s1` [nitazoxanide], the “relative number of C. parvum” value with C. parvum [3] is reported as 44.9 ± 7.3%. In experiment [4], the “Density of bands of H3K9Ac/H3 normalized by the loading control” value is listed as “increased”. Besides, the 50% inhibitory concentration (IC50) was 3.7 µM with C. parvum [5] and roughly 3.7 µM in the experiment on C. parvum [5] (listed as Nitazoxanide). For the same molecule, the “reduction of the parasite in C. parvum-infected SCID mice” value with C. parvum [6] is listed as “ineffective”.
`CCc1nc(N)nc(N)c1-c1ccc(Cl)cc1` [pyrimethamine]: the “growth of T. gondii” value with T. gondii RH-2F is “completely inhibited”.

(Values after article PMC7593347 (International Journal for Parasitology: Drugs and Drug …, 2020).)
